KCNQ1 pot: potentiators or activators of human KCNQ1 potassium channel | actives 0.35% (n = 310,000) | CHO-K1 KCNQ1, thallium flux FluxOR fluorescence; hits give high values | B-score at 10 µM | AID 2648 | P51787;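 active = fluorescence ratio B-score, a plate-corrected score, at least three library SD, with initial intensity B-score within 5 SD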
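assay system = CHO-K1 cells stably expressing KCNQ1 | medium = assay buffer, equal DMSO in all wells | timing = 37 °C overnight plating, 90-min dark dye load, 20-min compound pretreatment | measured by = kinetic FluxOR thallium fluorescence, 10-s 1-Hz baseline, 110-s post-stimulus read | measure = fluorescence change relative to baseline, converted to B score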
KCNK9 inh: human KCNK9 channel inhibition; Q9NPC2; HEK293 KCNK9, FluxOR thallium flux fluorescence; hits give low values; B-score at 10 µM; actives 1.2% (n = 310,000); AID 488922;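 active = ratio B-score over 3 SD below the library mean, with starting fluorescence within 5 SD of its mean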;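 also: negative B-score means less thallium flux so channel inhibition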
KCNQ1 block: inhibitors of human KCNQ1 potassium channel; P51787; CHO-K1 KCNQ1, FluxOR thallium flux fluorescence; hits give high values; B-score at 10 µM; actives 1.3% (n = 310,000); AID 2642;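 active = compounds whose thallium flux B-score, printed positive for inhibition, exceeds three library SD while starting fluorescence stays within three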;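 also: channel opened by potassium depolarization with thallium stimulus after 20 min compound exposure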
KCNK3 inh: human KCNK3 channel inhibition, primary screen. CHO-KCNK3 thallium flux, FluxOR fluorescence; hits give low values. AID 602410. O14649. actives 0.84% (n = 340,000). B-score at 10 µM;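 active = B-score under library mean minus 4 SD, starting fluorescence ratio at most library mean plus 5 SD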;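 also: more negative B-score means stronger inhibition of thallium flux through KCNK3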
Kir21 inh: blocks the mouse Kir2.1 inward-rectifier potassium channel. B-score at 10 µM. actives 0.85% (n = 310,000). HEK293-Kir2.1, FluxOR thallium flux fluorescence; hits give low values. P35561;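 active = fluorescence ratio B-score at or below minus 3 SD of library scores, with starting-brightness B-score within 2 SD, cut at about -4.2 in these data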;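 also: channel flux triggered by added potassium and thallium sulfate stimulus; B-score of peak minus minimum fluorescence over baseline after thallium stimulus; more negative B-score means stronger Kir2.1 block with less thallium influx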
Target sequence (P35561 whole entry, looked up): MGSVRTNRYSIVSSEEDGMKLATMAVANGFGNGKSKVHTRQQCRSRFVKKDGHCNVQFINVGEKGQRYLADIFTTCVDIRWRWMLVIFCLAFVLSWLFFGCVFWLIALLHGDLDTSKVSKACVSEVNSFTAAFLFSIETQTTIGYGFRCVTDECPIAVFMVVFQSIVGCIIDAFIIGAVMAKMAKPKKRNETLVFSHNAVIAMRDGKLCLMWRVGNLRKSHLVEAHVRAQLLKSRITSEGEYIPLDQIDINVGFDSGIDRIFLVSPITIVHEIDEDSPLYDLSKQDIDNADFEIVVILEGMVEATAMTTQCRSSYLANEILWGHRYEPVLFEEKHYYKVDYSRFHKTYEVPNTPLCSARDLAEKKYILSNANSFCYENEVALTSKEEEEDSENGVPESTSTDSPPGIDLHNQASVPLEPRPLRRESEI
hERG rescue: shields human hERG channel from block by proarrhythmic agents. Q12809. CHO-hERG, FluxOR thallium flux, dofetilide IC70 present. activation (rescue from dofetilide block), less the hit threshold, % at 10 µM. actives 0.51% (n = 310,000). AID 1511;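 active = activation above the mean of controls blocked by dofetilide plus 5 SD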;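 also: thallium influx through hERG after potassium depolarization seen as dye fluorescence rise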
KCNK3 confirm: human KCNK3 channel inhibition, confirmation assay. ratio percent of control, % at 10 µM. actives 99% (n = 2,400). shares compounds with KCNK3 inh. CHO-KCNK3 thallium flux, FluxOR fluorescence; 0% buffer, 100% carvedilol maximal block. AID 651638;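 active = ratio percent of control, averaged over triplicates, above buffer control mean plus 5 SD, cut at about 64% in these data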;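 also: ratio is the fluorescence rise from min to max over baseline after thallium stimulus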
KCNK3 uninduced: KCNK3 inhibitor counter-screen hit in non-induced cells | shares compounds with KCNK3 inh | AID 651747 | non-induced KCNK3 parental cells, FluxOR thallium flux; hits give low values | actives 40% (n = 2,400) | thallium flux ratio (lower = more inhibition) at 10 µM;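 active = thallium flux ratio, averaged over three wells, more than 5 SD below the buffer control mean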;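 also: host cells are CHO cells without KCNK3 induction; ratio is peak minus trough fluorescence over baseline then normalized to buffer controls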
The depositor's hits bear a star; i = inactive; nt = no result shown. Only some compounds are listed: those with a hit (about 3.7% of all), similar ones and a draw of the others.

SMILES	KCNQ1 pot	KCNK9 inh	KCNQ1 block	KCNK3 inh	Kir21 inh	hERG rescue	KCNK3 confirm	KCNK3 uninduced
N#C/C(=C\c1ccc(N2CCOCC2)o1)c1ccccc1	i	i	i	-9.05*	0.12	-16.2	144.0*	0.081*
CCC(C(=O)NCCc1c[nH]c2ccc(C)cc12)c1ccccc1 (stereo unspecified)	i	-7.75*	i	-8.81*	-4.51*	-2.5	110.0*	i
Cc1cc(C)c2nc(-c3cccnc3)cc(C(=O)NC(C)c3cnn(C)c3C)c2c1 (stereo unspecified)	i	i	i	-9.23*	-2.64	-18.5	111.0*	0.156*
CNc1nnc(CSc2nc3ccccc3s2)s1	i	i	i	i	-0.23	-9.8	nt	nt
Cc1ccc(OCC(=O)N(C)C2CCCCC2)c([N+](=O)[O-])n1	nt	nt	nt	i	nt	nt	nt	nt
C(=Cc1c[nH]c2ccccc12)c1nccc2ccccc12	nt	nt	nt	-14.1*	nt	nt	167.3*	0.0443*
COc1ccc(CNc2oc(COc3ccccc3)nc2C#N)cc1	i	i	i	-8.93*	-0.79	-11.6	117.0*	0.157*
Nc1nc(NCCc2ccccc2)nc(NCc2ccccc2)c1[N+](=O)[O-]	i	i	i	i	0.33	-10.9	nt	nt
CCC1=NN2C(=N)/C(=C\c3cccn3-c3ccc(C)c(C)c3)C(=O)N=C2S1	i	i	i	i	3.06	-13.5	nt	nt
O=C(Nc1cccc2cccnc12)c1ccc(Cl)cc1	i	i	i	-8.89*	-0.22	-3.4	103.3*	i
COc1cc(OC)c(OC)cc1/C=C1/Cc2ccccc2C1=O	i	i	i	i	-0.07	-13.3	nt	nt
Cc1cc(C)c2nc(-c3cccc(Cl)c3)c(C)c(C(=O)N3CCOCC3)c2c1	i	-7.37*	i	-9.55*	-0.99	-13.1	121.7*	0.15*
CC1CCC2(CC1)NC(=O)N(CC(=O)Nc1ccc(F)cc1)C2=O (stereo unspecified)	nt	nt	nt	i	nt	nt	nt	nt
O=C(Nc1ccc(Br)cc1)c1cccc(S(=O)(=O)Nc2ccccn2)c1	i	i	i	i	1.13	-7.5	nt	nt
CCCCN1C(=O)C(=O)N(CC(=O)Nc2cc(S(=O)(=O)N(C)C)ccc2C)C1=O	i	i	i	i	1.21	-10.1	nt	nt
C(=N\N1CCN(C2c3ccccc3-c3ccccc32)CC1)/c1cccnc1	i	i	i	-10.1*	1.05	-8.5	84.7*	i
CCc1c(C)nc2cc(-c3ccc(OC)c(OC)c3)nn2c1N1CCC(C)CC1	i	i	i	-8.94*	0.13	-15.9	103.7*	i
C/C(=N\Nc1nc(N2CCOCC2)nc(N2CCOCC2)n1)c1cccs1	i	i	i	i	-0.41	-8.4	nt	nt
CCOc1ccccc1C(=O)NCCCCNC(=O)c1ccccc1OCC	i	i	i	-9.82*	0.76	-12.9	94.0*	i
CCOc1ccccc1/C=N/NC(=O)Cc1csc(Nc2cccc(C(F)(F)F)c2)n1	i	i	i	-8.75*	0.53	-2.7	131.0*	0.146*
O=C(NCc1ccccn1)C1CCC(=O)N1C1CCCC1 (stereo unspecified)	i	i	i	i	0.14	-5.6	nt	nt
CCCCCCCCSc1nnc(CSc2nc3nc(C)cc(C)n3n2)o1	i	i	i	i	-1.76	-8.4	nt	nt
CCc1ccc2c(c1)C1(NN=C(c3ccc(C)cc3)S1)C(=O)N2 (stereo unspecified)	i	i	7*	-8.71*	2.67	-23.2	106.0*	0.114*
COc1ccccc1CCC(=O)NNC(=O)c1ccc(Br)cc1	i	i	i	i	-2.24	-4.3	nt	nt
CCOC(=O)CNC(=O)C1c2ccccc2Oc2ccccc21	i	i	i	-12.4*	-0.01	-7.6	50.3*	i
SMILES	KCNQ1 pot	KCNK9 inh	KCNQ1 block	KCNK3 inh	Kir21 inh	hERG rescue	KCNK3 confirm	KCNK3 uninduced
O=C(Nc1ccccc1N1CCN(C(=O)c2ccc(Cl)cc2)CC1)c1cc2ccccc2o1	i	i	i	-12.3*	1.83	-5.8	121.0*	0.143*
O=C(Nc1ccccc1O)N1c2ccccc2Sc2ccccc21	i	i	i	-10.3*	-0.1	-18.6	103.3*	i
CCn1c2ccccc2c2cc(NC(=O)CN3CCCC3)ccc21	i	i	i	i	-3.54	-5.0	nt	nt
O=C(NC1CCCC1)C(c1ccncc1)N(C(=O)c1csnn1)C1CCCC1 (stereo unspecified)	i	i	i	i	-0.13	-8.4	nt	nt
CCNc1nc(NCC)n2c(SCC(=O)c3ccccc3Cl)nnc2n1	i	i	i	i	-0.04	-14.7	nt	nt
Clc1ccccc1C(c1ccccc1)(c1ccccc1)n1ccnc1	i	-17.9*	i	-11*	-0.68	-14.2	129.3*	0.133*
CCOc1ccc(/C=N/NC(=O)Cc2csc(Nc3cccc(C(F)(F)F)c3)n2)cc1	i	i	i	-10.6*	0.98	-3.8	105.7*	i
CCN(CC(=O)Nc1cccc(C#N)c1)CC(=O)Nc1cccc(OC)c1	i	i	i	-9.67*	-2.42	-16.6	90.3*	i
Cc1ccc(NC(=O)c2c(C(F)(F)F)nn(C)c2SCc2ccc(Cl)cc2)cc1C	i	i	i	-10.1*	0.03	-9.4	110.3*	0.158*
CCOC(=O)c1ccc(Nc2ncnc3ccc(C)cc23)cc1	i	i	i	i	-0.98	-9.4	nt	nt
Cc1cccc(C(=O)NN/C=C/C(=O)c2ccccc2)c1	i	i	i	-9.05*	0.02	-6.1	100.0*	i
CC(C)(C)n1nnnc1C(c1cccnc1)N1CCN(c2cccc(C(F)(F)F)c2)CC1 (stereo unspecified)	i	i	i	-10.3*	1.8	-7.5	77.0*	i
Cn1ncc(Cl)c1C(=O)Nc1cccc(Cl)c1	i	i	i	i	-0.19	-4.9	nt	nt
COc1ccc(NC(=O)Cn2c(=O)n(-c3ccc(OC)cc3OC)c(=O)c3c(C)c(C)sc32)cc1	i	i	i	i	0.62	-10.9	nt	nt
CCOC(=O)c1ccc(-n2c(C)nc3ccc(Br)cc3c2=O)cc1	i	i	i	i	0.38	-9.5	nt	nt
O=C(Nc1cccc(S(=O)(=O)N2CCOCC2)c1)C1=NN(c2ccccc2)C(=O)CC1	i	i	i	i	2.55	-9.3	nt	nt
